From PubChem BioAssay come the findings set out here.

A short description of assay [1]: inhibitors of TNFa-induced NFkB p65 translocation, primary screen, imaging, HUVEC, MLSMR starter and 10KST1 sets (AID 438).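 Further: compound added about 3h40 before a 20 min TNFalpha stimulation.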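 On inhibition: signal is the nuclear over cytoplasmic p65 intensity ratio per well.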 The note with it: HUVEC TNFa-induced p65 nuclear translocation; cell count: measured here: nuclei count (cytotoxicity indicator), at 2.08 µM; inhibition: at 2 µM, stronger effect = higher value, 0% TNFa-plus-vehicle, 100% no-TNFa wells.
Assay [2] is described as follows: inhibitors of mutant huntingtin aggregation, primary screen, imaging, exon1htt(103Q)mCFP cells, high-content imaging (AID 483;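 active means visual image review flags a hit and inhibition of aggregation exceeds 20%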;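 further: compound exposure lasted 3 days before fixation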;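 on nuclei count: percent of the per-plate median nuclei count of sample wells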). The note with it: exon1htt(103Q)mCFP cell line, aggregate imaging, at 2 µM; inhibition of aggregation: stronger effect = higher value; nuclei count: measured here: cell count, toxicity.
Assay [3] can be described thus: inhibitors of E-selectin induction by TNFa, primary screen, imaging, HUVEC, immunofluorescence, MLSMR starter and 10KST1 sets (AID 487;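 active means visually confirmed hit in the image check and inhibition above 20%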;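 on inhibition: signal is fraction of cell area covered by stained E-selectin grains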;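 on nuclei count: 100% = median nuclei count of all wells on the same plate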). The note with it: HUVEC TNFalpha-induced E-selectin immunofluorescence imaging, at 2 µM; inhibition: stronger effect = higher value; nuclei count: measured here: cell number, toxicity.
The target of assay [4] is Voltage-gated potassium channel subunit beta-2 (Rattus norvegicus) (UniProt P62483). The experiment in a line: KvBeta enzyme negative modulators, primary screen, biochemical, NADPH fluorescence (AID 622;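 active means fluorescence slope higher than the sample average by over 3 SD, cut at about -0.22 in these data, passing the limit was not always enough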;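 further: slope of raw intensity against log time taken from 70 to 1610 s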). Particulars: recombinant KvBeta, 4-cyanobenzaldehyde reduction, at 10 µM, stronger effect = higher value.
The target is the same in assay [5]. In words: KvBeta positive modulators, primary screen, biochemical, NADPH fluorescence (AID 623;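 active means NADPH fluorescence slope more negative than the mean of all samples by about 3 SD, 99.7% confidence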;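 further: fluorescence intensity change per second fitted from 20 to 320 s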). Particulars: Recombinant KvBeta, NADPH fluorescence decrease slope, 10 min; at 10 µM; stronger effect = lower value.
Assay [6] has as its target Muscarinic acetylcholine receptor M4 (Homo sapiens) (UniProt P08173). The experiment in a line: compounds altering M4/GIRK thallium flux, either direction, primary screen, M4 allosteric agonist project, cell-based, HEK293 M4/GIRK, BTC-AM (AID 625;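 active means fluorescence slope after compound addition differing from the mean of all tested samples at 99.7% confidence, mostly higher but some lower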;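 further: thallium influx through GIRK channels coupled to M4 in HEK293 cells with BTC-AM dye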). The note with it: at 10 µM, actives lie on both sides. The method in brief: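 Material: M4/GIRK1/GIRK2 stable HEK293 cell line. Medium: pH 7.3 thallium assay buffer. Dosing: single compound concentration, 10 µM final. Schedule: 1 h dye loading, 2 min kinetic read. Measured by: kinetic fluorescence with BTC-AM dye. Read-out: post-addition slope, 15–24 s, of baseline-normalized fluorescence. Benchmarks: carbachol and DMSO controls.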

Assay [7] is described as follows: inhibitors of Sendai virus-induced IRF3 signaling, primary screen, TLR/RLR signaling modifier project, cell-based, Sendai virus stimulus, luciferase, 10K MLSCN set (AID 602276;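 active means inhibition at or above 50% at 10 µM; inactive means inhibition below 50%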;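 further: firefly luciferase from ISG56 promoter only with Renilla not read in this screen; 0% = Sendai virus plus DMSO and 100% = medium plus DMSO without virus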). Particulars: HEK293 RL24 IRF3 luciferase reporter, at 10 µM, stronger effect = higher value. (In general: Reporter assays use an easily measured gene product as a stand-in for the process of interest.)

The nature of assay [8]: inhibitors of poly I:C-induced TLR3 signaling, primary screen, cell-based, poly I:C stimulus, luciferase, 10K MLSCN set (AID 602277;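 active means inhibition of the reporter signal at or above 50%; inactive means inhibition below 50%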). The note with it: HEK293-TLR3 RL24 IRF3 luciferase reporter, at 10 µM, stronger effect = higher value.

Each structure is given as a SMILES string. The source made the active and inactive calls.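 How the source made its calls, unless noted: active means inhibition above 20% together with a positive visual image hit; inconclusive means visual image hit but inhibition not above 20%; inactive means no visual image hit.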

Sequence of Voltage-gated potassium channel subunit beta-2 (Rattus norvegicus) (P62483 whole entry, looked up): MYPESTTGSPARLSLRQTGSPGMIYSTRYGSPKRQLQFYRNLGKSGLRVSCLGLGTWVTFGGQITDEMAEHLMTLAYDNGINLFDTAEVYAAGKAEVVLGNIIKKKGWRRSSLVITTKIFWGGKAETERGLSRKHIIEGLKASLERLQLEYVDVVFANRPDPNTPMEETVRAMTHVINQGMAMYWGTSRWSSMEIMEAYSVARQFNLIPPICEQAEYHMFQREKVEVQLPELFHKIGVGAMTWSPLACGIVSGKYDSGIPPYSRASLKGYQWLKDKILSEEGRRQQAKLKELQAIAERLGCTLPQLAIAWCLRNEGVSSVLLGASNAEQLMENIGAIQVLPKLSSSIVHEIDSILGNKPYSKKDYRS
Sequence of Muscarinic acetylcholine receptor M4 (Homo sapiens) (P08173 whole entry, looked up): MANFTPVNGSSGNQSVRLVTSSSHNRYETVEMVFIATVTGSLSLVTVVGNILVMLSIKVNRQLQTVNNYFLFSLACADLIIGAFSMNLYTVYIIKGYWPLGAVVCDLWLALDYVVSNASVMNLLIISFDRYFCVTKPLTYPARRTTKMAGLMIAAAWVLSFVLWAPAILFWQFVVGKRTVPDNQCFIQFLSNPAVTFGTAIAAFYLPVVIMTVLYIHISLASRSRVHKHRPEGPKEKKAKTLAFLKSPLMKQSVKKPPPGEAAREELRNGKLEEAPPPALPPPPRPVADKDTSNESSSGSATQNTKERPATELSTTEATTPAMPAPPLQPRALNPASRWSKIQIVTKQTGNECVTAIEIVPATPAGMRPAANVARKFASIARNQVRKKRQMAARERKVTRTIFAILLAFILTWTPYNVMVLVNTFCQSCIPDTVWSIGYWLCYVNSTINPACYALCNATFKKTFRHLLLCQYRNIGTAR

With `Cc1[nH]c(=O)[nH]c(=O)c1S(=O)(=O)N1CCN(c2cccc(Cl)c2)CC1`, the cell count in assay [1] worked out at 799. Also, the inhibition was 4.2% (inactive) in assay [1], -160% (inactive) in assay [3], -13.2% (inactive) in assay [7] and -11.6% (inactive) in assay [8]. Further, the inhibition of aggregation in assay [2] is -23.7% (inactive). In addition, the nuclei count was 104% in assay [2] and 126% in assay [3]. Also, the fluorescence slope in assay [4] was -0.567 (inactive); in assay [6] it was 0.0059 (inactive). Further, the NADPH fluorescence slope in assay [5] is -1.8e-05 (inactive).
Consider `Nc1c(C2=NCCO2)nnn1Cc1ccccc1`, for which the cell count in assay [1] was determined as 612. The inhibition in assay [1] is 4.2% (inactive); in assay [3], -130% (inactive); in assay [7] it was 19.1% (inactive); in assay [8], 19.1% (inactive). The inhibition of aggregation in assay [2] was 19.4% (inactive). Further, the figures for the nuclei count in assay [2] and in assay [3] were 79.3% and 149%, respectively. Also, the fluorescence slope was -0.597 (inactive) in assay [4] and 0.00414 (inactive) in assay [6]. Besides, the NADPH fluorescence slope in assay [5] was -4.6e-05 (inactive).
`CC(=O)N1C(=O)c2cccc3cccc(c23)C(=O)N1C(C)=O`: the cell count in assay [1] came to 776. Moreover, the inhibition is 4.6% (inactive) in assay [1], -62.5% (inactive) in assay [3], 18.6% (inactive) in assay [7] and 15.3% (inactive) in assay [8]. Besides, the inhibition of aggregation in assay [2] was -3.8% (inactive). Besides, the results for the nuclei count in assay [2] and in assay [3] were 93.6% and 120%, respectively. In addition, the fluorescence slope is -0.444 (inactive) in assay [4] and 0.00473 (inactive) in assay [6]. Besides, in assay [5], the NADPH fluorescence slope is -2.9e-05 (inactive).
As to `O=C(CN1C(=O)c2cccc3cccc1c23)NCC1CCCO1` (centres undefined), the cell count in assay [1] is 356. For the same compound, the inhibition in assay [1] is 20.1% (inactive); in assay [3], -58% (inactive); in assay [7], -5.13% (inactive); in assay [8], -11.1% (inactive). Also, in assay [2], the inhibition of aggregation was 13.2% (inactive). In addition, the nuclei count in assay [2] came to 79.5%; in assay [3] it was 102%. In addition, the fluorescence slope in assay [4] was -0.433 (inactive); in assay [6] it was 0.00404 (inactive). Also, in assay [5], the NADPH fluorescence slope was -4.9e-05 (inactive).
For `O=C(Cc1cccs1)Nc1ccccc1C(=O)O`, the cell count in assay [1] worked out at 365. Besides, the inhibition in assay [1] was 2.6% (inactive); in assay [3], -7.6% (inactive); in assay [7], -8.52% (inactive); in assay [8], -27.9% (inactive). Further, the inhibition of aggregation in assay [2] was 13.3% (inactive). Also, the nuclei count turned out to be 99.5% in assay [2] and 113% in assay [3]. Further, the fluorescence slope in assay [4] was -0.524 (inactive); in assay [6], 0.00502 (inactive). In addition, the NADPH fluorescence slope in assay [5] was -3.3e-05 (inactive).
In the case of `CCCN1C2=C(C(=O)CCC2)C(c2ccc(O)c(Br)c2)C2=C1CCCC2=O`, in assay [1], the cell count was found to be 736. Also, the inhibition in assay [1] is -30.6% (inactive); in assay [3], -7.3% (inactive); in assay [7], 9.76% (inactive); in assay [8] it was 17.2% (inactive). Moreover, in assay [2], the inhibition of aggregation was 2% (inactive). Further, the nuclei count was 97.2% in assay [2] and 107% in assay [3]. Further, the figures for the fluorescence slope in assay [4] and in assay [6] were -0.531 (inactive) and 0.00464 (inactive), respectively. Moreover, in assay [5], the NADPH fluorescence slope was -5.9e-05 (inactive).
Turning to `CCc1ccccc1NC(=O)CN(c1cccc(OC)c1)S(C)(=O)=O`, the cell count in assay [1] is 345. For the same compound, the inhibition is 2.5% (inactive) in assay [1], -28.2% (inactive) in assay [3], -7.55% (inactive) in assay [7] and -6.22% (inactive) in assay [8]. Further, in assay [2], the inhibition of aggregation is -3.1% (inactive). Besides, the nuclei count in assay [2] was 99%; in assay [3], 111%. Besides, the fluorescence slope is -0.544 (inactive) in assay [4] and 0.00451 (inactive) in assay [6]. In addition, in assay [5], the NADPH fluorescence slope was -7.9e-05 (inactive).
On to `CCn1c(SCC(=O)NCCc2ccc(Cl)cc2)nnc1-c1cccs1`, for which, in assay [1], the cell count was 616. Also, the inhibition was 6.9% (inactive) in assay [1], -11.2% (inactive) in assay [3], -15.7% (inactive) in assay [7] and -13.3% (inactive) in assay [8]. For the same compound, the inhibition of aggregation in assay [2] is 25.3% (inactive). Further, the nuclei count in assay [2] worked out at 69.4%; in assay [3] it was 106%. Besides, the fluorescence slope was -0.572 (inactive) in assay [4] and 0.00799 (inactive) in assay [6]. Besides, the NADPH fluorescence slope in assay [5] is -5e-05 (inactive).
As to `COc1cccc(C(=O)CSc2nnc(COc3cccc4cccnc34)o2)c1`, the cell count in assay [1] was 558. The inhibition was -6.3% (inactive) in assay [1], -1.4% (inactive) in assay [3], -8.03% (inactive) in assay [7] and -13.7% (inactive) in assay [8]. The inhibition of aggregation in assay [2] was -10.3% (inactive). Besides, the nuclei count in assay [2] worked out at 117%; in assay [3], 197%. Further, the fluorescence slope in assay [4] was -0.51 (inactive); in assay [6] it was 0.00397 (inactive). For the same compound, the NADPH fluorescence slope in assay [5] was 3.4e-05 (inactive).
For `O=C1CN(c2ccccc2F)C(=O)CN1c1ccccc1F`, the cell count in assay [1] was found to be 330. For the same compound, the inhibition in assay [1] was -2.3% (inactive); in assay [3] it was -61.6% (inactive); in assay [7] it was 14.9% (inactive); in assay [8], 14.3% (inactive). In assay [2], the inhibition of aggregation is -2.1% (inactive). For the same compound, the results for the nuclei count in assay [2] and in assay [3] were 97.5% and 89.8%, respectively. Moreover, the fluorescence slope is -0.476 (inactive) in assay [4] and 0.00583 (inactive) in assay [6]. Also, in assay [5], the NADPH fluorescence slope is -3.1e-05 (inactive).
With `Cc1ccc(CCNC(=O)Cn2cccc2)cc1`, in assay [1], the cell count turned out to be 349. In addition, the inhibition in assay [1] was -4.8% (inactive); in assay [3] it was -38.9% (inactive); in assay [7], 12.9% (inactive); in assay [8] it was -5.93% (inactive). The inhibition of aggregation in assay [2] was -1.7% (inactive). For the same compound, the nuclei count in assay [2] stood at 105%; in assay [3], 103%. Moreover, the values for the fluorescence slope in assay [4] and in assay [6] were -0.355 (inactive) and 0.00566 (inactive), respectively. Besides, in assay [5], the NADPH fluorescence slope was -5.5e-05 (inactive).
With `Cc1ccc(O)c(C(=O)c2cc(C#N)c(=O)n(CC3CCCO3)c2)c1` (centres undefined), the cell count in assay [1] turned out to be 449. Besides, the inhibition in assay [1] was -20.3% (inactive); in assay [3] it was 82.1% (active); in assay [7] it was 15% (inactive); in assay [8] it was 24.8% (inactive). Besides, the inhibition of aggregation in assay [2] is 33.7% (active). In addition, the values for the nuclei count in assay [2] and in assay [3] were 70.1% and 53.1%, respectively. Also, the fluorescence slope was -0.561 (inactive) in assay [4] and 0.00669 (inactive) in assay [6]. The NADPH fluorescence slope in assay [5] was -4.5e-05 (inactive).
With `CCSC1=C(C#N)C(c2cccc(OC)c2)CC(=O)N1` (centres undefined), the cell count in assay [1] was determined as 667. In addition, the inhibition was -14.3% (inactive) in assay [1], -70.7% (inactive) in assay [3], 14.9% (inactive) in assay [7] and 11.6% (inactive) in assay [8]. Further, in assay [2], the inhibition of aggregation was -16.9% (inactive). Also, the nuclei count in assay [2] was determined as 101%; in assay [3], 114%. Also, the fluorescence slope in assay [4] was -0.496 (inactive); in assay [6], 0.00475 (inactive). In addition, the NADPH fluorescence slope in assay [5] is -3.8e-05 (inactive).
With `CCOc1ccc(NC(=O)CN2CCN(CC(=O)Nc3ccc(F)c(F)c3)CC2)cc1`, in assay [1], the cell count worked out at 409. In addition, the inhibition in assay [1] is 3.1% (inactive); in assay [3], -60.2% (inactive); in assay [7] it was 12.5% (inactive); in assay [8], 23% (inactive). Moreover, in assay [2], the inhibition of aggregation is -0.9% (inactive). The nuclei count stood at 105% in assay [2] and 99.8% in assay [3]. Further, the fluorescence slope was -0.435 (inactive) in assay [4] and 0.00651 (inactive) in assay [6]. Besides, the NADPH fluorescence slope in assay [5] was 4.4e-05 (inactive).

For orientation: inhibition means the drop in the measured response relative to a control, in per cent.
